Measurements from different studies.
Effect on: cell growth or viability

| SMILES | cell line | method | time | IC50 [µM] |
| --- | --- | --- | --- | --- |
| COc1ccccc1C(=O)c1cc2c(-c3ccccc3)c(OC)ccc2o1 | L1210 | – | 48 h | > 50 |
| O=C1Nc2ccc(S(F)(F)(F)(F)F)cc2C(=O)CCc2ccccc21 | L6 | – | – | 2.8 |
| O=C1C(=Cc2ccccc2)CN(C(=O)c2ccc(C(=O)N3CC(=Cc4ccccc4)C(=O)C(=Cc4ccccc4)C3)cc2)CC1=Cc1ccccc1 | L1210 | – | – | > 500 |
| C=C(C)C(=O)Nc1ccc(-c2c(-c3ccc(Oc4nccc(C)n4)c(F)c3)c3c(N)ncnc3n2C)cc1 | MDA-MB-453 | ATP luminescence | 96 h | > 10 |
| CC(C)C[C@H](NC(=O)[C@H](Cc1ccccc1)NC(=O)c1cnccn1)B(O)O | NCI-H1838 | ATP luminescence | – | 0.053 |
| O=C1Nc2ccccc2C(=O)CCc2cc(F)ccc21 | L6 | – | – | 96 |
| COc1cccc(C(=O)c2cc3c(-c4ccccc4)c(O)ccc3o2)c1 | L1210 | – | 48 h | 38 |
| CC(C)[C@H](N)c1nc2cc(N3CCNCC3)sc2c(=O)[nH]1 | COLO 205 | MTT | – | > 10 |
| COc1cc(OC)cc(C(=O)c2cc3c(-c4ccccc4)c(OC)ccc3o2)c1 | L1210 | – | 48 h | > 50 |
| O=C1Nc2ccc(F)cc2C(=O)CCc2ccccc21 | L6 | – | – | 110 |
| CCN1C(=O)N(c2c(F)c(OC)cc(OC)c2F)Cc2cnc3[nH]c(CN4CCOCC4)cc3c21 | MDA-MB-453 | ATP luminescence | 96 h | 0.0764 |
| CCN(CC)CCCC(C)Nc1ccnc2cc(Cl)ccc12 (centres unmarked) | GISTT1 | resazurin | 72 h | > 1 |
| C#C[C@]1(CO)O[C@@H](n2cnc3c(N)nc(F)nc32)C[C@@H]1O | MDCK-II | MTT | 48 h | 377 |
| NC(=O)c1ccc2c(c1)C(=O)CCc1ccccc1C(=O)N2 | L6 | – | – | > 340 |
| CC(C)[C@H](N)c1nc2cc(-c3ccnc(Cl)c3)sc2c(=O)[nH]1 | COLO 205 | MTT | – | 1.6 |
| CC(=O)[C@]1(O)Cc2c(O)c3c(c(O)c2[C@@H](O[C@H]2C[C@H](N)[C@H](O)[C@H](C)O2)C1)C(=O)c1ccccc1C3=O | GISTT1 | resazurin | 72 h | 0.1 |
| CC(C)=CCC/C(C)=C/COc1ccc2ccc(=O)oc2c1 | COLO 205 | MTT | 72 h | 63.1 |
| COC(=O)Nc1nc2ccc(C(=O)c3ccccc3)cc2[nH]1 | GISTT1 | resazurin | 72 h | 0.81 |
| COc1cc2ccc(=O)oc2cc1OC | COLO 205 | MTT | 72 h | > 100 |

| SMILES | cell line | method | time | IC50 [µM] |
| --- | --- | --- | --- | --- |
| COc1cccc2c1C(=O)c1c(O)c3c(c(O)c1C2=O)C[C@@](O)(C(=O)CO)C[C@@H]3O[C@H]1C[C@H](N)[C@H](O)[C@H](C)O1 | GISTT1 | resazurin | 72 h | 0.31 |
| O=C1Nc2ccccc2C(=O)CCc2ccc(F)cc21 | L6 | – | – | 110 |
| COc1cc(-c2oc3cc(O)cc(O)c3c(=O)c2O)ccc1O | SCaBER | ATP luminescence | 72 h | 43.2 |
| CCC(=O)Nc1cc(Nc2nc(Nc3cnn(C)c3)c3sccc3n2)c(OC)cc1N(C)CCN(C)C | NCI-H460 | MTT | – | > 50 |
| COc1ccc(/C=C\c2cc(OC)c(OC)c(OC)c2)cc1O | L1210 | – | 48 h | 0.0032 |
| O=C1c2c(O)ccc(O)c2C(=O)c2c(NCCNCCO)ccc(NCCNCCO)c21 | GISTT1 | resazurin | 72 h | 0.42 |
| Cc1ccc(-c2cc(COCc3ccc(C(C)C)cc3)c3cccnc3c2O)cc1 | MDA-MB-453 | MTS | 72 h | 0.9 |
| CC(C)[C@H](N)C(=O)N1CCC[C@H]1B(O)O | RS4-11 | ATP luminescence | 24 h | 0.147 |
| O=C1Nc2ccccc2C(=NO)CCc2ccccc21 | L6 | – | – | > 380 |
| COc1ccc(C(=O)c2cc3c(-c4ccccc4)c(OC)ccc3o2)cc1 | L1210 | – | 48 h | 2.8 |
| COc1cc(NS(C)(=O)=O)ccc1Nc1c2ccccc2nc2ccccc12 | GISTT1 | resazurin | 72 h | 0.31 |
| COc1ccc2c(c1)C(=O)CCc1ccccc1C(=O)N2 | L6 | – | – | 47 |
| CCC(=O)Nc1cc(Nc2nc(N3CCc4sccc4C3)c3cccnc3n2)c(OC)cc1N1CCN(CCO)CC1 | NCI-H460 | MTT | – | > 50 |
| Nc1nc(F)nc2c1ncn2[C@@H]1O[C@H](COP(=O)(O)O)[C@@H](O)[C@@H]1O | GISTT1 | – | 72 h | 0.53 |
| O=c1c(O)c(-c2ccc(O)c(O)c2)oc2cc(O)cc(O)c12 | SCaBER | ATP luminescence | 72 h | 24.2 |
| O=C1Nc2ccc(OC(F)(F)F)cc2C(=O)CCc2ccccc21 | L6 | – | – | 44 |
| Nc1nc(Cl)nc2c1ncn2[C@@H]1O[C@H](CO)[C@@H](O)[C@@H]1F | GISTT1 | resazurin | 72 h | > 1 |
| CC(C)n1c(/C=C/C(O)CC(O)CC(=O)O)c(-c2ccc(F)cc2)c2ccccc21 (centres unmarked) | L1210 | MTS | 96 h | 2.3 |
| O=c1ncccn1[C@@H]1O[C@H](CO)[C@@H](O)[C@H]1O | MEC1 | – | 48 h | 195 |
